Measured values as given in ChEMBL document CHEMBL4002578, “α-Glucosidase Inhibitors from the Marine-Derived Fungus Aspergillus flavipes HN4-13” (J Nat Prod, 2016).
Structures can show the parent of a compound that is named as a salt.

Tests used:
[1] = test system: Jurkat; experiment: Cytotoxicity against human Jurkat cells assessed as growth inhibition at 10 uM measured after 72 hrs by CCK-8 assay relative to control; type: functional; conditions: read-out: GI
[2] = test system: A549; experiment: Cytotoxicity against human A549 cells assessed as growth inhibition at 10 uM measured after 72 hrs by CCK-8 assay relative to control; type: functional; conditions: A549, 72 h, read-out: GI
[3] = Cytotoxicity against human Caco2 cells measured after 72 hrs by MTT assay; type: cell-based; conditions: Caco-2 cells
How it was run: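 Caco-2 viability was measured by MTT, and the median cytotoxic concentration (CC50) was derived.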

[4] = Selectivity index, ratio of CC50 for human Caco2 cells to IC50 for human alpha-glucosidase expressed in Saccharomyces cerevisiae
How it was run: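 SI was calculated as Caco-2 CC50 (MTT) divided by the α-glucosidase IC50 from the pNPG assay.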

[5] = Non-competitive inhibition of human alpha-glucosidase expressed in Saccharomyces cerevisiae using varying levels of p-nitophenyl-alpha-glucopyranoside as substrate pretreated with substrate for 15 mins followed by enzyme addition measured after 15 mins by Lineweaver-burk plot analysis
[6] = Competitive inhibition of human alpha-glucosidase expressed in Saccharomyces cerevisiae using varying levels of p-nitophenyl-alpha-glucopyranoside as substrate pretreated with substrate for 15 mins followed by enzyme addition measured after 15 mins by Lineweaver-burk plot analysis
[7] = Inhibition of human alpha-glucosidase expressed in Saccharomyces cerevisiae using p-nitophenyl-alpha-glucopyranoside as substrate pretreated with substrate for 15 mins followed by enzyme addition measured after 15 mins
How it was run: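 Enzyme from a recombinant gene expressed in Saccharomyces cerevisiae, diluted to 0.2 U/mL in 0.01 M PBS. Compound, at three concentrations in sodium phosphate buffer pH 6.8, was mixed with 2.5 mM pNPG stock and held 15 min at 37 °C. Enzyme was then added for a further 15 min at 37 °C, and absorbance was read at 405 nm. The no-enzyme blank was subtracted, and IC50 was taken as the concentration giving 50% inhibition.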

[8] = test system: MCF7; experiment: Cytotoxicity against human MCF7 cells assessed as growth inhibition at 10 uM measured after 72 hrs by CCK-8 assay relative to control; type: functional; conditions: MCF7, 72 h, read-out: GI
[9] = test system: HepG2; experiment: Cytotoxicity against human HepG2 cells assessed as growth inhibition at 10 uM measured after 72 hrs by CCK-8 assay relative to control; type: functional; conditions: HepG2, 72 h, read-out: GI
[10] = test system: K562; experiment: Cytotoxicity against human K562 cells assessed as growth inhibition at 10 uM measured after 72 hrs by CCK-8 assay relative to control; type: functional; conditions: K562, 72 h, read-out: GI

Compound | inhibition of growth at 10 µM [1] | inhibition of growth at 10 µM [2] | CC50 at 72 h [3] | Ratio CC50/IC50 [4] | Ki [5] | Ki [6] | IC50 [7] | inhibition of growth at 10 µM [8] | inhibition of growth at 10 µM [9] | inhibition of growth at 10 µM [10]
COC(=O)[C@@]1(O)OC(=O)C(Cc2ccc3c(c2)CCC(C)(C)O3)=C1c1ccc(O)cc1 | < 34% | < 34% | 278 µM | 4.8 | 14 µM | 3.4 µM | 57 µM | < 34% | < 34% | < 34%
COC(=O)c1cc(O)cc(OC)c1Oc1c(Cl)c(C)c(Cl)c(O)c1C(=O)OC [METYL DICHLOROASTERRATE] | < 34% | < 34% | > 800 µM | >8.9 | 2.8 µM |  | 90 µM | < 34% | < 34% | < 34%
COc1cc(/C=C2\OC(=O)C(c3ccc(O)cc3)=C2O)ccc1O | < 34% | < 34% |  |  |  |  | 120 to 1300 µM | < 34% | < 34% | < 34%
CC1(C)CCc2cc(CC3OC(=O)C(O)=C3c3ccc(O)cc3)ccc2O1 (configuration not stated) | < 34% | < 34% | > 800 µM | >24 | 0.43 µM |  | 34 µM | < 34% | < 34% | < 34%
COC(=O)c1cc(O)cc(OC)c1Oc1c(Cl)c(C)c(Cl)c(O)c1C(=O)O [GEODIN HYDRATE] | < 34% | < 34% | > 800 µM | >15 | 5.5 µM | 6.3 µM | 55 µM | < 34% | < 34% | < 34%
COC(=O)c1cc(O)cc(OC)c1C(=O)c1c(O)cc(C)c(Cl)c1O | < 34% | < 34% |  |  |  |  | 120 to 1300 µM | < 34% | < 34% | < 34%
COC(=O)[C@]1(Cc2ccc3c(c2)CCC(C)(C)O3)OC(=O)C(O)=C1c1ccc(O)cc1 | < 34% | < 34% | > 800 µM | >22 | 2.1 µM |  | 37 µM | < 34% | < 34% | < 34%
COc1cccc2c1C(=O)c1c(O)c3c(c(O)c1C2=O)C[C@@](O)(C(=O)CO)C[C@@H]3O[C@H]1C[C@H](N)[C@H](O)[C@H](C)O1 [DOXORUBICIN HYDROCHLORIDE] | < 34% | < 34% |  |  |  |  |  | < 34% | < 34% | < 34%
C[C@H]1O[C@H](O[C@H]2[C@H](O)[C@@H](O)[C@@H](O[C@H]3[C@H](O)[C@@H](O)C(O)O[C@@H]3CO)O[C@@H]2CO)[C@H](O)[C@@H](O)[C@@H]1N[C@H]1C=C(CO)[C@@H](O)[C@H](O)[C@H]1O (some centres not stated) [ACARBOSE] |  |  |  |  |  |  | 101 µM |  |  | 
COc1cc(O)cc(C(=O)O)c1Oc1cc(C)cc(O)c1C(=O)O | < 34% | < 34% | > 800 µM | >81 | 0.6 µM | 1.4 µM | 9.9 µM | < 34% | < 34% | < 34%
COC(=O)c1cc(O)cc(OC)c1C(=O)c1c(O)c(Cl)c(C)c(Cl)c1O [DIHYDROGEODIN] | < 34% | < 34% |  |  |  |  | 120 to 1300 µM | < 34% | < 34% | < 34%
CC1(C)CCc2cc(CC3=C(c4ccc(O)cc4)[C@@](O)(C(=O)O)OC3=O)ccc2O1 | < 34% | < 34% | > 800 µM | >8.5 | 4.7 µM | 9.2 µM | 95 µM | < 34% | < 34% | < 34%
Cc1c(O)c(O)c(O)c(C=O)c1-c1cc2c(C=O)c(C)c(O)c(O)c2o1 | < 34% | < 34% | > 800 µM | >24 | 7.2 µM | 2.5 µM | 33 µM | < 34% | < 34% | < 34%
CCOC(=O)[C@@]1(O)OC(=O)C(Cc2ccc3c(c2)CCC(C)(C)O3)=C1c1ccc(O)cc1 | < 34% | < 34% | 519 µM | 12 | 19 µM | 2.5 µM | 44 µM | < 34% | < 34% | < 34%
COC(=O)c1cc(O)cc(OC)c1Oc1cc(C)cc(O)c1C(=O)O [ASTERRIC ACID] | < 34% | < 34% |  |  |  |  |  | < 34% | < 34% | < 34%
COC(=O)c1cc(O)cc(OC)c1Oc1cc(C)c(Cl)c(O)c1C(=O)O | < 34% | < 34% |  |  |  |  | 120 to 1300 µM | < 34% | < 34% | < 34%
Cc1cc(O)c2c(c1)C(=O)c1cc(O)cc(O)c1C2=O [EMODIN] | < 34% | < 34% | > 800 µM | >43 | 0.79 µM |  | 19 µM | < 34% | < 34% | < 34%
OC[C@H]1NC[C@H](O)[C@@H](O)[C@@H]1O [DUVOGLUSTAT] |  |  |  |  |  |  | 79 µM |  |  | 
